Measured values taken from ChEMBL document CHEMBL1125205, “Phosphorus-containing inhibitors of HMG-CoA reductase. 2. Synthesis and biological activities of a series of substituted pyridines containing a hydroxyphosphinyl moiety” (J Med Chem, 1991).

system: not listed separately; experiment: It is the ratio of I50 fibroblasts to that of I50 hepatocytes.; format: functional, Hepatocyte; conditions: not given
Procedure, shortened: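 Selectivity is the ratio of I50 in human skin fibroblasts to I50 in freshly isolated rat hepatocytes. Each I50 came from [14C]acetate incorporation into cholesterol, measured as percent inhibition versus controls from composite dose-response data.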

SMILES	Selectivity
CCc1c(-c2ccccc2)nc(C(C)C)c(C#CP(=O)([O-])C[C@H](O)CC(=O)[O-])c1-c1ccc(F)cc1.[Na+].[Na+]	13
CC[C@H](C)C(=O)O[C@H]1C[C@H](O)C=C2C=C[C@H](C)[C@H](CC[C@@H](O)C[C@@H](O)CC(=O)[O-])[C@H]21.[Na+] [PRAVASTATIN SODIUM]	31

biological target: T1, 3-hydroxy-3-methylglutaryl-coenzyme A reductase (Rattus norvegicus, UniProt P51639); experiment: The compound was tested in vitro for inhibition of rat hepatic HMG-CoA reductase.; format: functional; conditions: read-out: I50
T1 sequence (P51639 whole entry): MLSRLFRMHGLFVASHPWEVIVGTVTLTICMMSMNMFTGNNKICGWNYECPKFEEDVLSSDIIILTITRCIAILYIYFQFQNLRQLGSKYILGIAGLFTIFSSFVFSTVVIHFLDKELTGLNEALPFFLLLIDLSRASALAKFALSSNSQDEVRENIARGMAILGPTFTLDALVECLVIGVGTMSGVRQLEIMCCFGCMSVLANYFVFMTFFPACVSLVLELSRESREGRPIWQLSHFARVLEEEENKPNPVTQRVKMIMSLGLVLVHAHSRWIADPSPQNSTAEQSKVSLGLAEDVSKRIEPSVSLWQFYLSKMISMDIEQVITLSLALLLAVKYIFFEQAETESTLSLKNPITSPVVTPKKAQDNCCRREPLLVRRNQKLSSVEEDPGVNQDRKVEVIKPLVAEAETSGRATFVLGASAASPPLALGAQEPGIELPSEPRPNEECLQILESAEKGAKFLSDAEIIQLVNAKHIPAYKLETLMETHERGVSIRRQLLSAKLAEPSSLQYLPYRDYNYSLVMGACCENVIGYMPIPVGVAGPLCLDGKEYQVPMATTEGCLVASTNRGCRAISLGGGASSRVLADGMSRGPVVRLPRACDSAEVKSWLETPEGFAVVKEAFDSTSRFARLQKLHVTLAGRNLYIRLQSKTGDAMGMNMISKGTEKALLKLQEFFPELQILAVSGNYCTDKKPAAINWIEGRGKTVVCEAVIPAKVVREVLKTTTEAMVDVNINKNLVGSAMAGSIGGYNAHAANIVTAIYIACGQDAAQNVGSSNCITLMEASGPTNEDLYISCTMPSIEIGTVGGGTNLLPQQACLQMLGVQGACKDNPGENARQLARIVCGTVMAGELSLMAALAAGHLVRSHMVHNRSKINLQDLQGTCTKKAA
Procedure, shortened: (§1)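 Enzyme source: hepatic microsomes from cholestyramine-fed Sprague-Dawley rats. Final assay conditions: 0.04 M potassium phosphate pH 7.2, KCl, sucrose, EDTA, 10 mM DTT, 1% DMSO, 50-200 µg microsomal protein. Microsomes were preincubated with 2.7 mM NADPH for 15 min at 37 °C, then with compound for 15 min. 100 µM 14C-[D,L]-HMG-CoA was then added for 20 min at 37 °C. Read-out: 14C-mevalonate, corrected by 3H-mevalonate recovery. I50 taken from composite dose-response regressions, 2-5 experiments.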

SMILES	IC50
Cc1nc(-c2ccccc2)c(C)c(-c2ccc(F)cc2)c1COP(=O)(O)C[C@H](O)CC(=O)O	1300 nM
CC(C)c1nc(C(C)(C)C)cc(-c2ccc(F)cc2)c1COP(=O)(O)C[C@H](O)CC(=O)O	1.4 nM
CCc1nc(-c2ccccc2)c(C)c(-c2ccc(F)cc2)c1COP(=O)(O)C[C@H](O)CC(=O)O	19.4 nM
O=C(O)C[C@@H](O)CP(=O)(O)OCc1c(-c2ccc(F)cc2)cc(-c2ccccc2)nc1C1CC1	29 nM
Cc1c(-c2ccccc2)nc(C(C)C)c(COP(=O)(O)C[C@H](O)CC(=O)O)c1-c1ccc(F)cc1	5.1 nM
Cc1c(-c2ccccc2)nc(C2CC2)c(COP(=O)(O)C[C@H](O)CC(=O)O)c1-c1ccc(F)cc1	1.3 nM
CC(C)c1nc(-c2ccccc2)cc(-c2ccc(F)cc2)c1COP(=O)(O)C[C@H](O)CC(=O)O	12.7 nM
CCc1c(-c2ccccc2)nc(C(C)C)c(COP(=O)(O)C[C@H](O)CC(=O)O)c1-c1ccc(F)cc1	2.5 nM
CC(C)c1nc2c(c(-c3ccc(F)cc3)c1COP(=O)(O)C[C@H](O)CC(=O)O)CCCc1ccccc1-2	1.2 nM
CC[C@H](C)C(=O)O[C@H]1C[C@H](O)C=C2C=C[C@H](C)[C@H](CC[C@@H](O)C[C@@H](O)CC(=O)[O-])[C@H]21.[Na+] [PRAVASTATIN SODIUM]	24 nM

system: Rattus norvegicus; experiment: The compound was tested in vivo for inhibition of Cholesterol Biosynthesis from [14C]- acetate in rat after intravenous administration.; format: functional; conditions: not given
Procedure, shortened: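 Male Sprague-Dawley rats (200-300 g) were kept on a reverse light cycle. Salt forms were given iv into the tail vein in saline, 5 min before ip sodium [1-14C]acetate (25 µCi/100 g), dosed 2 h before mid-dark. Blood was taken 2 h after mid-dark. Read-out: 14C nonsaponifiable plasma lipid per mL versus controls, 4-5 rats/group. ED50 from log dose regressions, mean of ≥2 experiments.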

SMILES	ED50
CC[C@H](C)C(=O)O[C@@H]1C[C@@H](C)C=C2C=C[C@H](C)[C@H](CC[C@@H](O)C[C@H](O)CC(=O)[O-])C21.[Na+] (stereo partly specified)	0.033 mg/kg
CC[C@H](C)C(=O)O[C@H]1C[C@H](O)C=C2C=C[C@H](C)[C@H](CC[C@@H](O)C[C@@H](O)CC(=O)[O-])[C@H]21.[Na+] [PRAVASTATIN SODIUM]	0.053 mg/kg

species: Rattus norvegicus; experiment: The compound was tested for inhibition of Cholesterol synthesis from [14C]- Acetate in hepatocytes of rats.; format: functional; conditions: Hepatocyte, read-out: I 50
Procedure, shortened: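 Rat hepatocytes were freshly isolated by collagenase perfusion, 70-90% viable. Cells were suspended at 5 × 10^6 per 2.0 mL in Tris pH 7.4 incubation medium with cofactors; DMSO was ≤1.0% final. Incubation was with [14C]acetate (2 µCi/mL) for 2.0 h at 37 °C. Lipids were extracted by Bligh-Dyer and the percent of label in the cholesterol peak was compared with controls. I50 from composite curves of two or more studies.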

SMILES	IC50
CCc1c(-c2ccccc2)nc(C(C)C)c(C#CP(=O)([O-])C[C@H](O)CC(=O)[O-])c1-c1ccc(F)cc1.[Na+].[Na+]	519 nM

same assay, conditions: Hepatocyte, read-out: I50

SMILES	IC50
CC[C@H](C)C(=O)O[C@@H]1C[C@@H](C)C=C2C=C[C@H](C)[C@H](CC[C@@H](O)C[C@H](O)CC(=O)[O-])C21.[Na+] (stereo partly specified)	146 nM

biological target: T1, 3-hydroxy-3-methylglutaryl-coenzyme A reductase; experiment: In vitro for inhibition of rat HMG-CoA reductase.; conditions: read-out: I50; procedure, shortened: as §1

SMILES	IC50
Cc1c(-c2ccccc2)nc(C(C)C)c(CCP(=O)(O)C[C@H](O)CC(=O)O)c1-c1ccc(F)cc1	9.2 nM
CCc1nc(-c2ccccc2)c(C)c(-c2ccc(F)cc2)c1CCP(=O)(O)C[C@H](O)CC(=O)O	79.8 nM
CC(C)c1cc(-c2ccccc2)nc(-c2ccc(F)cc2)c1C#CP(=O)(O)C[C@H](O)CC(=O)O	420 nM
CC(C)c1nc(-c2cccc3c2OCO3)cc(-c2ccc(F)cc2)c1C#CP(=O)(O)C[C@H](O)CC(=O)O	84.6 nM
CC(C)c1nc(C(c2ccccc2)c2ccccc2)cc(-c2ccc(F)cc2)c1C#CP(=O)(O)C[C@H](O)CC(=O)O	14.9 nM
CC(C)c1nc2c(c(-c3ccc(F)cc3)c1/C=C/P(=O)(O)C[C@H](O)CC(=O)O)CCCc1ccccc1-2	1.3 nM
CC(C)c1nc2c(c(-c3ccc(F)cc3)c1C#CP(=O)(O)C[C@H](O)CC(=O)O)Cc1ccccc1-2	75.6 nM
CC(C)c1nc2c(c(-c3ccc(F)cc3)c1CCP(=O)(O)C[C@H](O)CC(=O)O)CCCc1ccccc1-2	18.6 nM
CC(C)c1nc(-c2ccccc2)c(F)c(-c2ccc(F)cc2)c1C#CP(=O)(O)C[C@H](O)CC(=O)O	44.9 nM
Cc1c(-c2ccccc2)nc(C2CC2)c(C#CP(=O)(O)C[C@H](O)CC(=O)O)c1-c1ccc(F)cc1	4.6 nM
CC(C)c1nc2c(c(-c3ccc(F)cc3)c1C#CP(=O)(O)C[C@H](O)CC(=O)O)CCc1ccccc1-2	52.5 nM
CC(C)c1nc(C(C)(C)C)cc(-c2ccc(F)cc2)c1CCP(=O)(O)C[C@H](O)CC(=O)O	17.2 nM
CCc1nc(-c2ccccc2)c(C)c(-c2ccc(F)cc2)c1C#CP(=O)(O)C[C@H](O)CC(=O)O	110 nM
Cc1nc(-c2ccccc2)c(C)c(-c2ccc(F)cc2)c1CCP(=O)(O)C[C@H](O)CC(=O)O	235 nM
CCc1c(-c2ccccc2)nc(C(C)C)c(C#CP(=O)([O-])C[C@H](O)CC(=O)[O-])c1-c1ccc(F)cc1.[Na+].[Na+]	5.6 nM

system: Rattus norvegicus; experiment: The compound was tested in vivo for inhibition of Cholesterol Biosynthesis from [14C]- acetate in rat after peroral administration.; format: functional; conditions: po

SMILES	ED50
CC[C@H](C)C(=O)O[C@@H]1C[C@@H](C)C=C2C=C[C@H](C)[C@H](CC[C@@H](O)C[C@H](O)CC(=O)[O-])C21.[Na+] (stereo partly specified)	0.4 mg/kg
CCc1c(-c2ccccc2)nc(C(C)C)c(C#CP(=O)([O-])C[C@H](O)CC(=O)[O-])c1-c1ccc(F)cc1.[Na+].[Na+]	4.5 mg/kg
CC[C@H](C)C(=O)O[C@H]1C[C@H](O)C=C2C=C[C@H](C)[C@H](CC[C@@H](O)C[C@@H](O)CC(=O)[O-])[C@H]21.[Na+] [PRAVASTATIN SODIUM]	0.75 mg/kg

species: Homo sapiens; experiment: The compound was tested for inhibition of Cholesterol synthesis from [14C]- Acetate in human skin fibroblasts; format: functional; conditions: read-out: I 50
Procedure, shortened: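 Human skin fibroblasts (passage 7-27) were plated at 5 × 10^5 cells/well and cultured 18 h. Sterol synthesis was induced by 24 h in serum-free MEM with 1.0% fatty acid-free BSA. Cells were preincubated with compound for 30 min (DMSO ≤1.0%), then given sodium [1-14C]acetate at 2.0 µCi/mL for 4 h. Label in the extracted cholesterol peak was compared with controls. I50 from composite curves of ≥2 experiments.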

SMILES	IC50
CCc1c(-c2ccccc2)nc(C(C)C)c(C#CP(=O)([O-])C[C@H](O)CC(=O)[O-])c1-c1ccc(F)cc1.[Na+].[Na+]	6750 nM

same assay, conditions: read-out: I50

SMILES	IC50
CC[C@H](C)C(=O)O[C@@H]1C[C@@H](C)C=C2C=C[C@H](C)[C@H](CC[C@@H](O)C[C@H](O)CC(=O)[O-])C21.[Na+] (stereo partly specified)	18.8 nM
